Test system: MS2 coat protein
Assay: apparent Kd, MS2 coat protein; higher = weaker binding; RNA-MaP array; FMN 200 µM where present
Summary of the method: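 Stalled E. coli RNA polymerase produced the designs on Illumina sequencing-chip clusters. SNAP-549-labelled MS2 coat protein was added from 0.7 or 1.5 nM, doubling to 3 µM, without and then with constant ligand, in 100 mM Tris-HCl pH 7.5, 80 mM KCl, 4 mM MgCl2, BSA, DTT, yeast tRNA and Tween-20. The apparent Kd is the median of filtered per-cluster fits of green signal normalised to red-channel RNA signal and control-cluster median Fmax.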

[1] = designed as: OFF switch for flavin mononucleotide, no ligand
[2] = ligand present: flavin mononucleotide, designed as: OFF switch for flavin mononucleotide
[3] = designed as: ON switch for flavin mononucleotide, no ligand
[4] = ligand present: flavin mononucleotide, designed as: ON switch for flavin mononucleotide

| Sequence | apparent Kd [1] [nM] | apparent Kd [2] [nM] | apparent Kd [3] [nM] | apparent Kd [4] [nM] |
| --- | --- | --- | --- | --- |
| AAGAGUAGAGGAUAUACAUGAGGAUCACCCAUGUAAUCCAGAUAAGGAAGCAUGGCGUGUAGAAGGCUGCAUGA | 38.5 | 42.4 | – | – |
| CAGGUAGACUGAGGAUAUACAGACCUAGUCUAUCUAGGUCAAUUCCUUACAUGAGGAUCACCCAUGUAGAAGGCAGUCUGCCUG | 18.7 | 38.8 | – | – |
| AUUAUUAUAUUAUACAUGAGGAUCACCCAUGUUAUAAGUCAUGAGGAUAUGGUAUUGUAGUUAUUCCAGAAGGCAUUUAACUUA | – | – | 11.4 | 7.05 |
| UCAGUAGAGUGAGGAUAUACGAAAGGCGAUCCAUACAUGAGGAUCACCCAUGUAGAAGGCACUCUACUGUAAGUCGGAAACGAC | 173 | 12.3 | – | – |
| GGGUAUAAACCCGUCUCCGCUCAACCAGAAGGGCACGAUAAUAUUACAUGAGGAUCACCCAUGUUGCAGGAUAUGGUGAGCCUC | – | – | 363 | 66.9 |
| GAACGUGACAUGAGGAUCACCCAUGUUGCCUUGGCCAGGUCGUAGGAUAUCCUGUUGAUUAAUUUGGAGAAGGGCGACUGGGAG | – | – | 33.5 | 12.9 |
| GAGUGGUAAAGAGGAUAUGCAUUGUUAUUCACUGCAGAAGGUUUUAACAUGAGGAUCACCCAUGUAGGACUAUUCCUGUGUUUC | – | – | 14.6 | 12.5 |
| AAAAGACAUGAGGAUCACCCAUGUCUUCGGACAUGAGGAUAUGUACAGACUUCGGUCUGUACAGAAGGCAUGUCAA | – | – | 39.8 | 17.2 |
| CCAGGCUUCGAGAAGGACAUGAGGAUCACCCAUGUGCGUGUGAAGCAGCCGUGAGGCUGCAUCAUGUAGGAUAUCGGAGUCUGG | 71.9 | 499 | – | – |
| GGUGCGUUUGUGAGGAUAUGCUGGUCCUUGGAUCAGCAGAAGGCACAUGAGGAUCACCCAUGUGGUGUCGUCCC | 348 | 44.7 | – | – |
| GCCGGGUAGGCAGGAUAUCCUCGCGCAAACACAUGAGGAUCACCCAUGUACACAAAACGUGAUAUGGAGAAGGGCCAACCCACG | – | – | 24.1 | 5.8 |
| CCUGUGUGAGGAUAUGGUGUUGGCAAAAAGGAAUAGCUCCUCCAGAAGGCACAUGAGGAUCACCCAUGUCGUGG | 15.2 | 36 | – | – |
| UGCACGAGGCAAGGAUAUGCUGACAUGAGGAUCACCCAUGUGAGCAUGGGUCUGGUACGGGAUCAGCAGAAGGUGCACCGAGGU | 36.8 | 27.4 | – | – |
| GUAGCACAAACAAAUGUAACAUGAGGAUCACCCAUGUGUUAUGAGGAUAUGGAUGUGAAGUUAAUCCAGAAGGCAUUAUGCUAC | – | – | 18.6 | 11.3 |
| AAGUAGGUAGGAUAUACAUGGAUAUACAUUCAUGUGGACCUACAUGAGGAUCACCCAUGUAGAAGGACCUAUAA | 40.4 | 58 | – | – |
| GUCAGCUCGUGAGGAUAUACAACAGUGCUUCGGCAGUGUAUUAAGAUCACAUGAGGAUCACCCAUGUAGAAGGCACGAGCUGAU | 13.1 | 207 | – | – |
| AUUUCGUUAGCAGGAUAUGGACAGGCCUGUCCGUAUUGAGUCAGUAACAUGAGGAUCACCCAUGUCCAGAAGGGCUCGAAGUAU | 7.83 | 15.3 | – | – |
| GAUUAACAUGAGGAUCACCCAUGUGAGGAUAUGAACUAGACCACUUACCCGAUAUUGUUCAGAAGGCGCAUUCU | 34.1 | 39.5 | – | – |
| AGCUGUGGCCGAGGAUAUCUAAUAAUCCCAACCGAAAUAUAAUCGGACAUGAGGAUCACCCAUGUAGAGAAGGCGGUCUCAGCA | 143 | 307 | – | – |
| CUAGUAUAUCAGGAUAUGAUUUUGUGUAGUUGGUCAGAAGGGAUGACAUGAGGAUCACCCAUGUUAAGGAGUGA | 122 | 146 | – | – |
| UUGUUUUUUGAGGAUAUGCGACGUUUUUUCGUCGUAGAAGGCGAUACAUGAGGAUCACCCAUGUUUAUGGGCAU | 124 | 169 | – | – |
| AUAUAGUCAGGAUAUCGAAAUAUAUAUUAAUAUAUAUAAUACGAGAAGGGACAUGAGGAUCACCCAUGUAGUAA | 25.7 | 31.1 | – | – |
| GCCAUCGCAUGAGGAUAUGCUCGGGUUUCCCGAGCAGAAGGCAUGUCACAAGACAUGAGGAUCACCCAUGUAGUUAAGAUGGCA | – | – | 190 | 9.98 |
| AUUCAGUCAGGAUAUCGUUAAUUUAAUUGUUUGUUUUAGUUCGAGAAGGGACAUGAGGAUCACCCAUGUACUUA | 25.9 | 27.3 | – | – |
| CGUAAGAUGCAGAAGGUGUUAGCUAGAGCUACGACAUGAGGAUCACCCAUGUACUAGAAACAGUACAAGGAUAUGCAUCUUACC | – | – | 18.8 | 6.58 |
| UUAUUAUAUGUAGGAUAUGCAUAUUAGUAUUGUGCAGAAGGACAUGAGGAUCACCCAUGUAUAUUAUUAUUAUAUAUUAUAUAU | 14.6 | 21.4 | – | – |
| CGCUCAAGAGAGAAGGAUUGAAUCAGAAGGCGUUACAUGAGGAUCACCCAUGUAUAGUAGUGUAACGAGGAUAUGAAAUGAGCG | 133 | 437 | – | – |
| GCAUUGAUAACAGGAUAUAUGAGUCCUACAUGAGGAUCACCCAUGUAGGUGAUCAGCCGUGAUUAGUAGAAGGGUUAUCAAUGC | – | – | 13 | 5.99 |

| Sequence | apparent Kd [1] [nM] | apparent Kd [2] [nM] | apparent Kd [3] [nM] | apparent Kd [4] [nM] |
| --- | --- | --- | --- | --- |
| GGAUUUACUGAGGAUAUUGCAUCACCCGACUGAUAAGAAGGCAGAACAUGAGGAUCACCCAUGUGGGUACUCAC | 53.7 | 63.2 | – | – |
| GUAGCUAUCGGAGGAUAUUCAUACCGGAAACGGACAUGAGGAUCACCCAUGUGGCGAAAGCCAUGGGAGAAGGCCGAUAGCUAC | – | – | 606 | 131 |
| GCCUUAUCGGUCAGGAUAUACACCCGUCACUUCUUGUAGAAGGGACAUGAGGAUCACCCAUGUACAUUACAUUG | 313 | 177 | – | – |
| GGGCUGUCAGGAUAUCUCGGGCUCGGGUAAAUCUGGGUCUGGGAGAAGGGACAUGAGGAUCACCCAUGUGGCCC | 34.3 | 37.9 | – | – |
| UCUCUUCUGUAGAAGGCCCGACUUGUGAAGACAACAAUGCUAUAGAAGUAGGGAGGAUAUACAUGAGGAUCACCCAUGUAGGAA | 11.6 | 29.3 | – | – |
| CAGACCGGCAUAGGAUAUGUCGACAUGAGGAUCACCCAUGUAAGCCUUGUCUGGUCCGGUGUGUGACAGAAGGAUGUCGGCCAU | 37.7 | 26.4 | – | – |
| GUAGAGUAAGGAUAUGCUGAAUAGGAUAGAAUGGUUAGAAAGUAGAAGGUACAUGAGGAUCACCCAUGUAAUGU | 24.9 | 25.7 | – | – |
| GUCAGCUCGUGAGGAUAUACAUGUGCUGGAAACAGCAUUAUAUUUUUCACAUGAGGAUCACCCAUGUAGAAGGCACGAGCUGAU | 16.3 | 27 | – | – |
| GACUUGUCAGGAUAUCUUACAUAAACAUCGUAGUUACAAUUGGAGAAGGGACAUGAGGAUCACCCAUGUUUGGC | 28 | 25.4 | – | – |
| GGAAAUCAUGUAGGAUAUGCAUGGCGAAGCUACGCAGAAGGACAUGAGGAUCACCCAUGUUCUAGCGUCUGAGUUCAGAUGCAA | 20.4 | 56.3 | – | – |
| AGAUGACGAUGUCAUCUUCGUCGGACAUGAGGAUCACCCAUGUAGGAUAUGCUACUCAAAGAGUAGCAGAAGGACAUGUGUCUU | 24.6 | 92.1 | – | – |
| ACUGACAUGAGGAUCACCCAUGUCUUGAAUAGGUCAAAUUCACAGGAUAUGCGCUAGGACAGGGUGCAGAAGGGUGAUGCAAUG | – | – | 45.4 | 12.1 |
| UUGGAUGUCGUAGGAUAUGUAGGAUAUUCCUACAUGAGGAUCACCCAUGUUGACAUGGAAGAAGGACAGAAGGACGAUGUCCAU | – | – | 209 | 5.03 |
| AAUUGAAACGUAGGAUAUCGCUAUAAAUUAAUUCGAGAAGGACGUACAUGAGGAUCACCCAUGUUAAAUGGUGUAGUUUAGUUG | 108 | 270 | – | – |
| CAGGUAGACUGAGGAUAUACAAGACUUAGUCUAUCUAGGUCAUUAACCACAUGAGGAUCACCCAUGUAGAAGGCAGUCUGCCUG | 17.7 | 23.9 | – | – |
| UACCAAUUUUUGGUAUUACACUAUGAGGAUAUCAUAUAUGAAUACAUGAGGAUCACCCAUGUGUGUGAGAAGGCAUAAUUUAUA | – | – | 28.1 | 10.5 |
| UUUCAGUCAGGAUAUCGUUAAUUUAAUUGUUUGUUUUAGUUCGAGAAGGGACAUGAGGAUCACCCAUGUACUUU | 20 | 20 | – | – |
| GUAGCAUACCGAGGAUAUUCUGGGCAUAAAUAAACAUGAGGAUCACCCAUGUGGCGAAAGCCUAGGGAGAAGGCGGAAUGCUAC | – | – | 14.8 | 13.6 |
| CUUCAGUGAGGAUAUGGCAUGCGCUGAUAAGCGCUCUCACGCCAGAAGGCACAUGAGGAUCACCCAUGUAAAAC | 39.1 | 152 | – | – |
| GGAUUACAAAUUUAUUUAAUACGAACAUGAGGAUCACCCAUGUAGGAUAUGCUAGUUAAGUAAUAGCAGAAGGACAUGUGCCUU | 10.8 | 30.6 | – | – |
| GUGUACAGAGGAUAUACACGAGGAGUUACGAAAGUAACUUCACAUGAGGAUCACCCAUGUAGAAGGCUGUACAC | 25.3 | 36.6 | – | – |
| AGCCCUGACGUCAGGAUAUCCGGCCAAUAGGCCAAGGAGAAGGGACAUGAGGAUCACCCAUGUGCUUGGGUCCG | 23.7 | 37 | – | – |
| UUGGACGUCGUAGGAUAUGUAGGGUAUUCCUACAUGAGGAUCACCCAUGUUGACAUGGAAGAAGGACAGAAGGACGAUGUCCAU | – | – | 183 | 4.94 |
| AGGGAUAAAGGAUAUACAUGAGGAUCACCCAUGUUGAGGAAAGUGAGAGGUGGCGAUAGUAGAAGGUUAGGUGG | 92.6 | 70.1 | – | – |
| UGUGUGUGACAGGAUAUGCAGGUUAUGAGACGGGUAGAAGGGUCUACAUGAGGAUCACCCAUGUGGCCGGUUGG | 18 | 16.9 | – | – |
| AGCCGUGUACAGAAGGGCGACAUGAGGAUCACCCAUGUCUCCUUGUUGGUCGUAGGAUAUGUACCGUGGCUCUCUACUGUGGGA | 5.96 | 7.28 | – | – |
| GGGUAGGACAGAGGAUAUACGUGCUAGAGAUACUAGCAAAAUUUCCUCACAUGAGGAUCACCCAUGUAGAAGGCUGUCCUAUCG | 16.9 | 397 | – | – |

— the EternaBench riboswitch data
